Results from ChEMBL document CHEMBL1128475, “Synthesis, pharmacologic activity, and structure-activity relationships of a series of propafenone-related modulators of multidrug resistance” (1995).

What was measured:
CCRF-CEM [1] = test: The chemosensitizing effect was measured against P-glycoprotein expressing CCRF-CEM cells in the presence of […]; type: functional; conditions: Homo sapiens, read-out: ED50 (the source's name)
How it was run: (§1)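 CCRF-CEM vcr 100 cells (selected stepwise in vincristine; kept in 100 ng/mL vincristine until 1 week before use), RPMI 1640 with 10% FCS. Cytotoxicity of daunomycin or etoposide by MTT reduction, formazan dissolved in 2-propanol/0.04 N HCl, absorbance read. Modifier at 5 μM; six toxin concentrations, triplicate points, ED50 estimated. Reversion potency = toxin ED50 without/with modifier.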

CCRF-CEM [2] = test: The percentage uptake of [3H]daunomycin in resistant CCRF-CEM vcr 100 cells to sensitive CCRF-CEM cells in presence of the compound.; type: functional, cell-based; conditions: Homo sapiens
How it was run: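 Rapid-centrifugation uptake. Resistant CCRF-CEM vcr 100 and sensitive CCRF-CEM cells at 5×10^6 cells/mL in RPMI 1640 with 2% FCS. Modifier (final 5 μM, from 100× DMSO stock) added 10 min before [3H]daunomycin (0.4 μCi/mL; total daunomycin final 1 μmol/L). Sampled at 0–60 min, spun through phthalate oil, pellets solubilized in NaOH/SDS, counted by LSC. Expressed as % of sensitive-cell uptake.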

CCRF-CEM [3] = test: The reversion potency of compound was measured against P-glycoprotein expressing CCRF-CEM cells and expressed as the ratio of ED50 in the absence and presence […]; type: functional, Homo sapiens
CCRF-CEM [4] = test: The effective dose was measured against P-glycoprotein expressing CCRF-CEM cells in the presence of 5 uM etoposide; type: functional; conditions: Homo sapiens, read-out: ED50 (the source's name); how it was run: as §1
CCRF-CEM [5] = test: The reversion potency of compound was measured against P-glycoprotein expressing CCRF-CEM cells and expressed as the ratio of ED50 in the absence and presence of etoposide; type: functional, Homo sapiens; how it was run: as §1
CCRF-CEM [6] = test: The effective dose was measured against P-glycoprotein expressing CCRF-CEM cells in the presence of […]; type: functional; conditions: Homo sapiens, read-out: ED50 (the source's name); how it was run: as §1

In the case of CC(C)N(CC(O)COc1ccccc1C(=O)CCc1ccccc1)C(C)C (stereo not given), the EC50 (CCRF-CEM [1]) is reported as 65 nM, the Uptake (CCRF-CEM [2]) is reported as 82% and the RP (CCRF-CEM [3]) is reported as 22.

CCCNCC(O)c1oc2ccccc2c1CCc1ccccc1 (stereo not given) was tested, and the EC50 (CCRF-CEM [1]) was 198 nM and the RP (CCRF-CEM [3]) was 7.

Cc1ccccc1N1CCN(CC(O)COc2ccccc2C(=O)CCc2ccccc2)CC1 (stereo not given) gave an EC50 (CCRF-CEM [4]) of 648 nM, an EC50 (CCRF-CEM [1]) of 43 nM and an Uptake (CCRF-CEM [2]) of 96%. For the same compound, the RP (CCRF-CEM [3]) was 33 and the RP (CCRF-CEM [5]) was 5.4.

For O=C(CCc1ccccc1)c1ccccc1OCC(O)CN1CCCCC1 (stereo not given), the EC50 (CCRF-CEM [4]) was 3300 nM, the EC50 (CCRF-CEM [1]) was 46 nM and the Uptake (CCRF-CEM [2]) was 83%. It also gave an RP (CCRF-CEM [3]) of 30 and an RP (CCRF-CEM [5]) of 1.1.

CCCNCC(O)COc1ccccc1C(=O)CCc1ccccc1 (stereo not given) [PROPAFENONE] gave an EC50 (CCRF-CEM [1]) of 88 nM, an Uptake (CCRF-CEM [2]) of 65% and an RP (CCRF-CEM [3]) of 16.

O=C(CCc1ccccc1)c1ccccc1OCC(O)CN1CCN(c2ccc(F)cc2)CC1 (stereo not given) gave an EC50 (CCRF-CEM [4]) of 1020 nM, an EC50 (CCRF-CEM [1]) of 41 nM and an Uptake (CCRF-CEM [2]) of 92%. It also gave an RP (CCRF-CEM [3]) of 34 and an RP (CCRF-CEM [5]) of 3.4.

With CCCN(C)CC(O)COc1ccccc1C(=O)CCc1ccccc1 (stereo not given) the EC50 (CCRF-CEM [1]) was 55 nM and the RP (CCRF-CEM [3]) was 26.

CCN(CC)CC(O)COc1ccccc1C(=O)c1ccccc1 (stereo not given) gave an EC50 (CCRF-CEM [1]) of 150 nM and an RP (CCRF-CEM [3]) of 9.

Compound O=C(CCc1ccccc1)c1ccccc1OCC(O)CN1CCCC1 (stereo not given) has an EC50 (CCRF-CEM [1]) of 70 nM and an RP (CCRF-CEM [3]) of 20.

For O=C(CCc1ccccc1)c1ccccc1OCC(O)CN1CCOCC1 (stereo not given), the EC50 (CCRF-CEM [1]) was 359 nM and the RP (CCRF-CEM [3]) was 4.

With COc1ccc(CCN(C)CCCC(C#N)(c2ccc(OC)c(OC)c2)C(C)C)cc1OC (stereo not given) the EC50 (CCRF-CEM [4]) was 3400 nM, the Uptake (CCRF-CEM [2]) was 79% and the EC50 (CCRF-CEM [6]) was 45 nM.

With COc1ccc(N2CCN(CC(O)COc3ccccc3C(=O)CCc3ccccc3)CC2)cc1 (stereo not given) the EC50 (CCRF-CEM [4]) was 948 nM, the EC50 (CCRF-CEM [1]) was 33 nM and the Uptake (CCRF-CEM [2]) was 96%. For the same compound, the RP (CCRF-CEM [3]) was 42 and the RP (CCRF-CEM [5]) was 3.7.

Work on CC(=O)c1ccccc1OCC(O)CN1CCCCC1 (stereo not given) yielded an EC50 (CCRF-CEM [1]) of 770 nM and an RP (CCRF-CEM [3]) of 2.

Compound CCN(CC)CC(O)COc1ccccc1C(=O)CCc1ccccc1 (stereo not given) has an EC50 (CCRF-CEM [4]) of 3400 nM, an EC50 (CCRF-CEM [1]) of 115 nM and an Uptake (CCRF-CEM [2]) of 68%. The RP (CCRF-CEM [3]) was 12.
